Measured values from different studies.
Cell line: NCI-H226
Effect on: cell growth or viability

COc1ccc(C(=O)/C=C/c2ccc(Cl)c(Cl)c2)cc1S(N)(=O)=O  GI50 (SRB; 48 h): 3 µM
CCCc1n(Cc2ccc3ccccc3n2)cc[n+]1Cc1ccc2ccccc2n1  TGI (SRB): 34.8 µM
Cc1cc(C)n(C(=S)[S][Au][PH](CCCCCC[PH]([Au][S]C(=S)n2nc(C)cc2C)(c2ccccc2)c2ccccc2)(c2ccccc2)c2ccccc2)n1  GI50 (SRB): 2.52 µM
COc1ccc(C(=O)/C=C/c2cc3c(cc2Br)OCO3)cc1S(N)(=O)=O  GI50 (SRB; 48 h): 2.8 µM
O=c1[nH]cc(S(=O)(=O)Nc2cccc(-c3nnc(-c4cccc(Cl)c4)o3)c2)c(=O)[nH]1  IC50 (MTT; 24 h): 7.7 µM
COc1ccc(-c2ccc(-c3ccc(C(=N)N)nc3)s2)cc1  GI50 (SRB): 1.81 µM
NC(=O)c1cc(Cl)ccc1NC(=O)COc1ccccc1  GI50 (SRB): > 100 µM
COC(=O)/C=C/C=C/c1ccc2c(c1)OCO2  IC50 (SRB): 99.1 µM
CCCCc1n(Cc2ccc3ccccc3n2)cc[n+]1Cc1ccc2ccccc2n1  TGI (SRB): 13.6 µM
COc1ccc(C(=O)/C=C/c2ccc3ccccc3c2)cc1S(N)(=O)=O  GI50 (SRB; 48 h): 2.3 µM
CC(=O)O[C@H]1C(=O)[C@@]2(C)[C@H]([C@H](OC(=O)c3ccccc3)[C@]3(O)C[C@H](OC(=O)[C@H](O)[C@@H](NC(=O)c4ccccc4)c4ccccc4)C(C)=C1C3(C)C)[C@]1(OC(C)=O)CO[C@@H]1C[C@@H]2O  IC50 (SRB): 0.0043 µM
COc1ccc(C(=O)/C=C/c2ccccc2Br)cc1S(N)(=O)=O  inhibition (SRB; 10 µM): 79%
CCc1n(Cc2ccc3ccccc3n2)cc[n+]1Cc1ccc2ccccc2c1  TGI (SRB): 4.87 µM
O=C1NC(=NCc2cccs2)S/C1=C\c1ccc2ncccc2c1  IC50: > 10 µM
COc1ccc(C(=O)/C=C/c2cccc(Br)c2)cc1S(N)(=O)=O  GI50 (SRB; 48 h): 2.8 µM
CCCc1n(Cc2ccc3ccccc3n2)cc[n+]1Cc1ccc2ccccc2c1  TGI (SRB): 7.6 µM
CCCCC[C@H](O)CC(=O)CCc1ccc(O)c(OC)c1  IC50 (SRB): 145 µM
